Source: BindingDB's records for doi:10.1016/j.bmc.2019.03.050 (University of Illinois At Chicago, 2019)
pIC50, pKd, pKi: −log10 of the molar value.

How the values were obtained:
[1] = biological target: T1, Replicase polyprotein 1ab (Middle East respiratory syndrome-related coronavirus (isolate United Kingdom/H123990006/2012), UniProt K9N7C7); assay: Binding affinity to MERS-CoV papain-like protease by SPR analysis
Procedure, shortened: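 SPR on Biacore T200. Enzyme at 50 µg/mL in 10 mM sodium acetate pH 5.5 amine-coupled to CM5 chip (~10,000 RU); blank flow cells as reference. Compounds 0-50 µM (2-fold series) in PBSP + 0.5 mM TCEP, 2% DMSO, 30 µL/min, 25°C; double-referenced. KD from steady-state responses fit to rectangular hyperbola; rate constants from global 1:1 Langmuir fit.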

[2] = biological target: T1, Replicase polyprotein 1ab; assay: Inhibition of MERS-CoV papain-like protease using Z-Arg-Leu-Arg-Gly-Gly-AMC as substrate preincubated for 5 mins followed by substrate addition and measured for 10 mins by fluorescence assay
[3] = biological target: T1, Replicase polyprotein 1ab; assay: Competitive-inhibition of MERS-CoV papain-like protease using varying levels of Z-Arg-Leu-Arg-Gly-Gly-AMC as substrate by Dixon-plot analysis

T1 sequence (K9N7C7 854-2740 limits assumed): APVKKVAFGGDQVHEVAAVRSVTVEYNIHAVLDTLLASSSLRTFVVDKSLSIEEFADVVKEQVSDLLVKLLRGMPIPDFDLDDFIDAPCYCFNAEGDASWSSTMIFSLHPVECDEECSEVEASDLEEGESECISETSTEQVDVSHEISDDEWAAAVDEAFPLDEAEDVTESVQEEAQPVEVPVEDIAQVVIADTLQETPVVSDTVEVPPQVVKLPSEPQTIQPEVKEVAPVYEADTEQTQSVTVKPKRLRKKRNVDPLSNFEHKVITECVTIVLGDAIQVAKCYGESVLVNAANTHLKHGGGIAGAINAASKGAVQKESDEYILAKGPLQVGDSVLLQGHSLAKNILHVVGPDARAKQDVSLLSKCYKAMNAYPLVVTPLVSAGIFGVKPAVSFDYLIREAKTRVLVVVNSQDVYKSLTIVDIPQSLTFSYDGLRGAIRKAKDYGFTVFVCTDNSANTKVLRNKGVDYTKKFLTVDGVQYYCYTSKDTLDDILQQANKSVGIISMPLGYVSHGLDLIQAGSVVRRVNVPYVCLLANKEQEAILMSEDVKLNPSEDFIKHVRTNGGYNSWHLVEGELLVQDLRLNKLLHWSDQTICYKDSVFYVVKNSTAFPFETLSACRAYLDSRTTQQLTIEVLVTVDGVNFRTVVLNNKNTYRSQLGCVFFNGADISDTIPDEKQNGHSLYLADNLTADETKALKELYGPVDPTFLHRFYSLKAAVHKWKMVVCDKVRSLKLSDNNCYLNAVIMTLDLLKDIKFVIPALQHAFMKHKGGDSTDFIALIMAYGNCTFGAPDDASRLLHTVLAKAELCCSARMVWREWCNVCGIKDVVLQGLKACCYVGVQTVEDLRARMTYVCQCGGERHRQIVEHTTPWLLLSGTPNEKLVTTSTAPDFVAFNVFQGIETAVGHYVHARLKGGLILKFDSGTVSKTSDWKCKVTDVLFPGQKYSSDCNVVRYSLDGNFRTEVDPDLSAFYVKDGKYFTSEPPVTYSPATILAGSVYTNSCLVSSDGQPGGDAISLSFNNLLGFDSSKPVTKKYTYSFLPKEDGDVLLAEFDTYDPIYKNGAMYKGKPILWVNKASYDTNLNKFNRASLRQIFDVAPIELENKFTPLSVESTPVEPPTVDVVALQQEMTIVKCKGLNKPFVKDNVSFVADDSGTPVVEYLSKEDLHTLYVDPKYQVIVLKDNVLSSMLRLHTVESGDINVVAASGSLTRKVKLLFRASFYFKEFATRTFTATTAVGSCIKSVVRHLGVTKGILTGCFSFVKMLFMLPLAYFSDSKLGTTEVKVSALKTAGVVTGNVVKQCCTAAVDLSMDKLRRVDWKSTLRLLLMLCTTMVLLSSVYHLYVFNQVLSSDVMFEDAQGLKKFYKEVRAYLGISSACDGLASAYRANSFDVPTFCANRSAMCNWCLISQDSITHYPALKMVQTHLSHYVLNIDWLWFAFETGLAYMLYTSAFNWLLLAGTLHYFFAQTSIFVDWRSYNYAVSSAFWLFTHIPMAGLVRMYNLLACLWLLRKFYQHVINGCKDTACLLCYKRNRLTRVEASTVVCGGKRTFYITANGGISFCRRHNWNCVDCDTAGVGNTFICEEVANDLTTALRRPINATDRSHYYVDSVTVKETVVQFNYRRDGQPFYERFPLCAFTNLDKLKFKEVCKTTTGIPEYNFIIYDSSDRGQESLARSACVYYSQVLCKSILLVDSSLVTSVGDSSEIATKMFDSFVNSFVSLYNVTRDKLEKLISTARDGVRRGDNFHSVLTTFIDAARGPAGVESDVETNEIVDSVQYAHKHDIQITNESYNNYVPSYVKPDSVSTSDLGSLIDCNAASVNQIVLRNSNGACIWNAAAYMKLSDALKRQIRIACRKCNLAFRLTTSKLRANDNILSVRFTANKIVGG

## O=C(NC1=CC=CC2C(=O)C=C(c3nn[nH]n3)OC12)c1ccc(OCCCCc2ccccc2)cc1 (stereo not drawn) [ONO-1078]
[1]
  pKd: 4.85
[2]
  pIC50: 4.60
[3]
  pKi: 3.90
